Among the data in the RNAGym collection of RNA variant scans (doi:10.1126/science.aae0568) are yeast fitness values, retold here.

B1: tRNA (parent)
chain: GUUCCGUUGGCGUAAUGGUAACGCGUCUCCCUCCUAAGGAGAAGACUGCGGGUUCGAGUCCCGUACGGAACG

Fewer inactive variants are shown than the library holds. Some results are limits rather than exact numbers.

The series covers variants of B1. Briefly: yeast fitness relative to wild type (ratio to wild type); higher = fitter; tRNA-Arg(CCU), competitive growth, 37 C, YPD. The method, boiled down:
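Variants of the tRNA-Arg(CCU) gene, chemically synthesised with a 3% per-site mutation rate at 69 sites, were placed at the native genomic locus in Saccharomyces cerevisiae. The pooled strains were competed in YPD at 37°C for 24 hours in six parallel replicates. Gene amplicons from the start population and from each end population were read by 100-nucleotide paired-end sequencing. Darwinian fitness relative to wild type came from changes in genotype frequencies; genotypes needed ≥ 100 starting reads, and estimates < 0.5 were set to 0.5.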
Turning to G10C U13C G18C C27U C33G C55U U64A G68C A70U, the yeast fitness was 0.593.
With G10C C30G A43U G68U the figure was no more than 0.5; with G10C G12A U28C C61G C66U, no more than 0.5; with G10C G12C C33U U35G C49G, no more than 0.5.
As to G10C G12A A15G A69C, the yeast fitness was no more than 0.5.
The result for G10C C24U U64C reads no more than 0.5.
With G10C C60A C62A, the yeast fitness was 0.529.
The result for G10C G58C reads 0.722.
The result for G10C G58A reads 0.553; that for G10C G58U, no more than 0.5; that for G10C C49U A69C, 0.575.
For the variant G10C C49A C62U, the yeast fitness was no more than 0.5.
The result for G10C C29U reads 0.589; that for G10C C46G, 0.708.
G10C G12C G39A C61U: the yeast fitness is no more than 0.5.
G10C C33G U64C: the yeast fitness was no more than 0.5.
With G10C C27U G38A C46G the figure was 0.57.
In the case of G10C C27G C61G, the yeast fitness was no more than 0.5.
Take G10C C60U: the yeast fitness was no more than 0.5.
On to G10C C60A, for which the yeast fitness is 0.583.
As to G10C C55A A65C G68A, the yeast fitness was no more than 0.5.
As to G10C G56A, the yeast fitness came out at 0.596.
The result for G10C C27G A42C C66U reads 0.534.
G10C C34G A69U A70C: the yeast fitness came to 0.711.
With G10C G63A G68C the figure was no more than 0.5.
As to G10C C33A U35C G67C, the yeast fitness was determined as 0.675.
As for G10C C30G U59G C66A, the yeast fitness is no more than 0.5.
As to G10C C34G U54C A70U, the yeast fitness was no more than 0.5.
The result for G10C C24U C29A A42G A45U C46G U47A G50A U64G reads no more than 0.5.
With G10C G12A A15G A36U C46U the figure was no more than 0.5; with G10C C61G, 0.656; with G10C C61U, 0.792.
As to G10C C33G A36C, the yeast fitness is no more than 0.5.
With G10C G51A G63A the figure was no more than 0.5; with G10C C24G C49G C55A, 0.683.
As for G10C C31U U35G C62U, the yeast fitness is no more than 0.5.
With G10C C31U U35G, the yeast fitness was no more than 0.5.
As to G10C C34G A40G, the yeast fitness is no more than 0.5.
The result for G10C C34A C55U reads no more than 0.5; that for G10C U13A C31A C55U, no more than 0.5; that for G10C G12C C49U G56C, no more than 0.5.
The result for G10C C29A G68C reads no more than 0.5; that for G10C C27G U54C C61G, no more than 0.5; that for G10C G12A G25C A37G, no more than 0.5.
The result for G10C C49U C62U reads no more than 0.5.
Turning to G10C G56A A70C, the yeast fitness was 0.554.
With G10C G50A C61G the figure was 0.554; with G10C C33G A57G, no more than 0.5.
With G10C G18A C22U G63A the figure was no more than 0.5.
With G10C G51A the figure was 0.585.
Take G10C C29A A40U C55G: the yeast fitness is no more than 0.5.
The result for G10C G44A A70C reads no more than 0.5.
The result for G10C U16C A20G reads no more than 0.5.
With G10C C34A the figure was 0.504; with G10C C31U A57C C62A, no more than 0.5; with G10C G18A C66U, no more than 0.5.
Regarding G10C C29U C31U A45C, the yeast fitness stood at 0.623.
On to G10C U13C U53C, for which the yeast fitness worked out at 0.512.
As to G10C C29U A69C, the yeast fitness was no more than 0.5.
For the variant G10C G41A C66U, the yeast fitness was no more than 0.5.
With G10C C34A G67A the figure was no more than 0.5; with G10C C55A C61U A65C G68A, no more than 0.5.
With G10C C24G C49U C66U the figure was no more than 0.5; with G10C C33U A36G A43G, no more than 0.5; with G10C C33A G48A G58A, no more than 0.5.
The result for G10C C46G G51A G52A reads no more than 0.5; that for G10C G12C C46A, no more than 0.5; that for G10C C29U C46A A69U, 0.59.
On to G10C C33G A36C U64A A65C, for which the yeast fitness was no more than 0.5.
With G10C G12A C33G U47G the figure was no more than 0.5; with G10C C49G A65G, 0.55.
With G10C C24U C61G C66U A69U, the yeast fitness is no more than 0.5.
The result for G10C C30G reads 0.507.
As for G10C C30U, the yeast fitness was 0.733.
The result for G10C C30A reads 0.815; that for G10C G50A U59A, no more than 0.5.
The result for G10C G68C reads 0.697.
The result for G10C C27G G38C G56A reads 0.526; that for G10C G44C C55G A69U, 0.59.
In the case of G10C C29A C46U C60G, the yeast fitness is no more than 0.5.
For G10C C33U G48C, the yeast fitness was no more than 0.5.
The result for G10C G23C C33G C46A C66A reads no more than 0.5; that for G10C U13C G18C C27U C33G C46A C55U U64A G68C A70U, no more than 0.5; that for G10C G12A U16A C30U, no more than 0.5.
The result for G10C G12C C33U U35G reads 0.614; that for G10C C34A A40G, 0.631.
The result for G10C G12C G17U G39A C61U A69C reads no more than 0.5; that for G10C C34G C49U, no more than 0.5.
For the variant G10C G44C G51C, the yeast fitness was no more than 0.5.
In the case of G10C C30U G51A G63A, the yeast fitness is no more than 0.5.
With G10C G41C the figure was 0.634; with G10C C34G A42U A70C, no more than 0.5; with G10C G12C C55A, no more than 0.5.
Consider G10C C33G U53C C55U A70G, for which the yeast fitness was no more than 0.5.
The result for G10C G23A G52C C62U reads 0.55; that for G10C C27G A42C, no more than 0.5.
For the variant G10C G23A A45C U54C, the yeast fitness is 0.58.
Turning to G10C U16A C30U, the yeast fitness came to 0.54.
The result for G10C C29G G39A reads no more than 0.5; that for G10C C24G C55A, no more than 0.5.
With G10C G12C C46G C55U G67C the figure was no more than 0.5.
The result for G10C G48A U54A reads no more than 0.5; that for G10C C55A, 0.568; that for G10C G12U C33U U35G, no more than 0.5.
For the variant G10C C34G U54C G67U, the yeast fitness is no more than 0.5.
The result for G10C C46G U54C reads no more than 0.5.
Turning to G10C G48A, the yeast fitness stood at 0.851.
Consider G10C C31A A65C A69C, for which the yeast fitness was no more than 0.5.
With G10C C27U C66G the figure was no more than 0.5; with G10C C29A A37G U64C, no more than 0.5; with G10C G18C A45C G56C A70C, no more than 0.5.
With G10C C30U C31A, the yeast fitness is no more than 0.5.
The result for G10C U13A A14G A20G C22A C24G U32G reads no more than 0.5.
As for G10C C31G A65U, the yeast fitness is no more than 0.5.
The result for G10C C31G A45U G68C reads no more than 0.5.
The result for G10C U16G C31A U32G C55U reads no more than 0.5; that for G10C C33A A45C C55U, no more than 0.5; that for G10C C29U C46A, no more than 0.5.
The result for G10C C33G A40U reads 0.579.
In the case of G10C G23C G48A G52A U53C C61A, the yeast fitness was 0.52.
As for G10C U13A A21U U26C C31U A43U G58A G63C A70C, the yeast fitness was no more than 0.5.
On to G10C U13A A43U C61A A70C, for which the yeast fitness is no more than 0.5.
The result for G10C G12C reads 0.645; that for G10C G12A, 0.757; that for G10C C30G C34G A57G C66U, 0.523.
With G10C C31U A57C C62A A70U the figure was no more than 0.5.
Turning to G10C G44A, the yeast fitness amounted to 0.699.
The result for G10C G50A U59A G67U reads no more than 0.5; that for G10C C29U C49G G63C, no more than 0.5; that for G10C C34A A40G A69U, 0.552.
For G10C G44C U47C G52A U53C C61U, the yeast fitness is no more than 0.5.
The result for G10C U13A A14G A20G C22A C24G C62G reads no more than 0.5; that for G10C C34U A40C, 0.667.
Take G10C C31G U32C A36U A57U C60G: the yeast fitness was no more than 0.5.
With G10C U13C G18C C27U C33G A37G C55U U64A G68C A70U the figure was no more than 0.5; with G10C C29A C31U G68C, no more than 0.5; with G10C C29U A43G U53G G63A, 0.527.
With G10C C29U C31U U54G A65U G67A the figure was no more than 0.5.
With G10C C29A A40U C62G the figure was no more than 0.5; with G10C C66U, 0.577; with G10C C27G A42C C49A G67A, no more than 0.5.
With G10C G25A U26C C46G, the yeast fitness is no more than 0.5.
For G10C C46A A69U, the yeast fitness was determined as 0.615.
With G10C C24G C49G the figure was no more than 0.5; with G10C C24G C49U, no more than 0.5.
With G10C G12C G39A G50A A69U the figure was no more than 0.5; with G10C G23A U35A A40U A42U C55G, no more than 0.5; with G10C G48A U54A A69C, no more than 0.5.
For the variant G10C C29G G39A U64A, the yeast fitness was no more than 0.5.
Turning to G10C C33U A40C, the yeast fitness is no more than 0.5.
The result for G10C G12A A45C reads 0.539; that for G10C U13C U32G, no more than 0.5; that for G10C C24U C29G, 0.638.
As to G10C G12C C24U C29G G68C, the yeast fitness was no more than 0.5.
For G10C U16A C30U A57G, the yeast fitness was 0.646.
With G10C C31A the figure was 0.577.
The result for G10C C29G A70C reads no more than 0.5; that for G10C G18C C24U C66U, no more than 0.5; that for G10C C29A A40U C55G G67C, no more than 0.5.
The result for G10C C29G A42U G58A G63A G67A reads no more than 0.5; that for G10C G41A G50C, no more than 0.5; that for G10C G67U, 0.689.
As to G10C C34G U59A, the yeast fitness is no more than 0.5.
On to G10C C27A, for which the yeast fitness turned out to be 0.593.
For G10C C33G C46G C62G, the yeast fitness was no more than 0.5.
The result for G10C C27U A65C reads 0.552.
With G10C C27U A36C C61U the figure was 0.586.
